Hits are enriched below; roughly 2.5% of the tested compounds scored in any of these assays.
NSD2 HMT inh: inhibitors of human histone methyltransferase NSD2; inhibition, % at 12.5 µM; NSD2 peptide methylation, AlphaScreen, 120 min; 310,000 tested, 0.54% active; AID 743445; O96028
SR-BI DiI-HDL act: enhances SR-BI lipid uptake from DiI-HDL; CHO ldlA[mSR-BI] cells, DiI-HDL uptake fluorescence, 3 h; 100 = double the neutral-control signal; activation, % at 12.5 µM; 320,000 tested, 0.096% active; AID 504775;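 active = mean replicate activation of at least 60% and every replicate at or above 60%; inconclusive = mean or all-replicate condition met, but not both; inactive = mean below 60% and not all replicates reaching 60%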
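Test system: SR-BI-overexpressing, LDLR-lacking CHO cells; Medium: Ham's F12 with 0.5% BSA, HEPES 25 mM, pH 7.4; Schedule: 3 h, 37 °C; Technique: bottom-read fluorescence, 550/595 nm.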
SR-BI HDL uptake: inhibitors of mouse SR-BI mediated HDL lipid uptake; Q61009; ldlA[mSR-BI] CHO cells, DiI-HDL uptake fluorescence, 3 h; inhibition, % at 12.5 µM; 320,000 tested, 0.96% active;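 active = mean replicate inhibition of at least 70% and a set share of replicates each scoring 70 or more; inconclusive = meets just one of the two criteria; inactive = fails both criteria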
dFosB activator: activators of mouse delta FosB homodimer; 340,000 tested, 0.99% active; activation, % at 25 µM; P13346; purified delta FosB, TAMRA-CDK5 oligo fluorescence polarization; percent of positive-control signal above neutral wells;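 active = mean activation above about 17%, with every replicate also reaching it, limit read from the data, passing the limit was not always enough; inconclusive = only one of the two conditions met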
DYRK1A inh: blocks rat Dyrk1A kinase activity; Q63470; AID 504441; 310,000 tested, 0.43% active; ADP-Glo luminescence, NFATc1 peptide; inhibition, % at 12.5 µM
CDK5 inh: inhibitors of human CDK5/p35 kinase; Q00535+Q15078; Recombinant CDK5/p35, ADP-Glo luminescence, 60 min; inhibition, % at 10 µM; 330,000 tested, 0.01% active; AID 488839;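 active = highest replicate inhibition of at least 50% and at least 75% of replicates reaching 50%; inconclusive = only one of the two criteria met; inactive = both criteria failed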
Target sequence (Q00535 whole entry, looked up): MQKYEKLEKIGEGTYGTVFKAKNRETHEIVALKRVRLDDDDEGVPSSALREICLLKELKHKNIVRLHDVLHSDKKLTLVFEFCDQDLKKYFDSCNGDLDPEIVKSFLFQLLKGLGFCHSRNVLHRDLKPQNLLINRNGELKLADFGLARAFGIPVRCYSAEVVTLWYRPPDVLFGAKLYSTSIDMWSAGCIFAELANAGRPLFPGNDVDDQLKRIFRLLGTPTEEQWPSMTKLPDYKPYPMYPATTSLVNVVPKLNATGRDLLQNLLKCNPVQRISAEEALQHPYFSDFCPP
Target sequence (Q15078 whole entry, looked up): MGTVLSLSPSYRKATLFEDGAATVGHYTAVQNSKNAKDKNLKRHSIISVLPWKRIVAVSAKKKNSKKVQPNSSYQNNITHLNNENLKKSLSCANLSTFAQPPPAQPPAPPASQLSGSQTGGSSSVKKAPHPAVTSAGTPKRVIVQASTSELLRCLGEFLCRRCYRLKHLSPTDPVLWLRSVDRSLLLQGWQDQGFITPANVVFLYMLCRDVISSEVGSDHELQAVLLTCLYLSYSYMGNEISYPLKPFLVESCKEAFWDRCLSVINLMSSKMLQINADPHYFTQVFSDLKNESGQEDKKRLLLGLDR
A number is an active result; - = inactive; ? = inconclusive; . = no result shown. Cut-off read from the data, not from the text of the source, unless noted: active = inhibition above about 50%; inactive = the rest.

SMILES | NSD2 HMT inh | SR-BI DiI-HDL act | SR-BI HDL uptake | dFosB activator | DYRK1A inh | CDK5 inh
O=C(c1noc2c1CCCC2)N1CCCC(N2CCN(c3ccccc3F)CC2)C1 (centres undefined) | - | - | 73 | - | - | -
Oc1ccc(CCNc2c3ccccc3nc3ccccc23)cc1O | - | - | - | 70.9 | - | -
Cc1ccc(-c2ccc(/C=N/N=C3/NC(=O)C(CC(=O)O)S3)o2)c([N+](=O)[O-])c1 (centres undefined) | - | - | - | - | - | -
COc1ccc(C(=O)NCC(=O)N/N=C/C(C)=C/c2ccco2)cc1OC | - | - | 85.5 | - | - | -
CCCCC(=O)Nc1ccc(Br)cn1 | - | - | - | - | - | -
CCCCCCC/C=C(\C)[C@@H](O)[C@@H](C)C(=O)N1CCC[C@@H]1C(=O)O[C@H](C(=O)O[C@@H](C)C(=O)O)[C@@H](C)CC | - | . | . | . | . | .
COc1ccc(-n2c(SCC(=O)Nc3cccc4ccccc34)nnc2-c2ccco2)cc1 | - | . | . | . | . | .
CCOC(=O)c1c(C)oc2c1c(C=NC1CCS(=O)(=O)C1)c(O)c1ccccc12 (centres undefined) | 88 | - | - | - | - | -
O=C(Nc1cc(Cl)ccc1O)c1cc2n(n1)C(C(F)(F)F)CC(c1ccc3c(c1)OCO3)N2 (centres undefined) | - | - | - | - | - | -
Cc1ccsc1/C=N/N=C1\C(=O)Nc2ccccc21 | - | - | - | - | . | -
COc1ccc(NC(=O)O/N=C/c2ccccc2)cc1 | - | - | - | 16 | - | -
Cc1nn(CC(=O)Nc2ccc3c(c2)nc(CCN2CCCCC2)n3C)c(=O)c2ccccc12 | - | - | - | - | - | -
CCC(=O)N(C1=C(NC(C)C)C(=O)c2ccccc2C1=O)C(C)C | 70 | - | - | - | - | -
COc1cc([N+](=O)[O-])ccc1NC(=O)Nc1nc2c(s1)CCCC2 | - | - | 72.3 | - | - | -
COc1cc(/C=C/C(=O)OCC(=O)Nc2ccc(S(=O)(=O)N3CCCC3)cc2)ccc1O | - | - | 82.0 | - | - | -
Cc1cccc(NC(=O)CSc2nc3ccccc3c(=O)n2CC2CCCO2)c1 (centres undefined) | - | - | 80 | - | . | -
O=C1Nc2c(Cl)cc(Cl)cc2C1=O | 118.0 | - | - | - | - | -
Cc1cc(C(=O)N/N=C/c2ccc(-c3ccc([N+](=O)[O-])cc3Cl)o2)n[nH]1 | - | - | - | - | . | .
COc1ccc(Nc2cc(C(=O)N3CCc4ccccc4C3)c3ccccc3n2)c(OC)c1 | - | - | 78 | - | - | -
CCCOc1ccc(/C=N/Nc2ccccc2[N+](=O)[O-])c(OCCC)c1 | - | - | 104 | - | - | -
COc1ccc(CNC(=O)[C@H](C)NC(=O)C2CCN(C(=O)[C@@H](N)Cc3ccccc3)CC2)cc1 | - | - | - | - | - | -
CCOc1ccc(C(C)=O)cc1COC(=O)c1ccc2c(c1)NC(=O)CS2 | - | - | 80 | - | - | -
CCN1CCN(CCNC(=O)CCc2c(OC)nc3c(c(C)nn3-c3ccccc3)c2C)CC1 | - | . | . | . | . | .
CC(=O)c1cccc(NC(=O)c2cc(S(=O)(=O)N3CCOCC3)cs2)c1 | . | - | 78 | - | - | -
CC1CCCN(CCCNS(=O)(=O)c2cc3c(cc2Br)CCN3C(=O)C2CC2)C1 (centres undefined) | - | . | . | . | . | .
SMILES | NSD2 HMT inh | SR-BI DiI-HDL act | SR-BI HDL uptake | dFosB activator | DYRK1A inh | CDK5 inh
Cc1nn(-c2ccccc2)c(C)c1/C=N/NC(=O)c1cc(-c2cccs2)[nH]n1 | - | - | 80 | - | - | -
Cc1ccc(-c2nc(SCC(=O)Nc3cc(C)on3)c3c(=O)n(C)c(=O)n(C)c3n2)cc1 | - | - | - | - | - | -
C=C(C)C(=O)Nc1cccnc1Oc1ccc(F)cc1F | - | - | - | - | - | -
O=C(Cn1nc(-c2ccccc2)ccc1=O)NCCc1cccc(F)c1 | - | . | . | . | . | .
CCC(=O)N1CCN(c2ccc(Cl)cc2NC(=O)c2ccc3c(c2)OCCO3)CC1 | - | - | - | - | - | -
CCCC(O)(c1ccc(Cl)cc1)C(CN1CCOCC1)c1ccc(Cl)cc1 (centres undefined) | - | - | 79 | - | - | -
O=C(/C=C/c1cc([N+](=O)[O-])ccc1OC(F)F)Nc1cccc(OC(F)F)c1 | - | - | 75 | - | - | -
Cc1nn(CC(=O)Nc2ccc3c(c2)nc2n3CCN(C3CCCCC3)C2)c(=O)c2ccccc12 | - | - | - | 27 | . | -
CCOc1ccc(/C=C/C(=O)N(CC)CC(=O)Nc2ccc3c(c2)OCCO3)cc1OCC | - | - | 74 | - | - | -
CCOc1ccc(C(=O)Nc2cccc(-n3cnnn3)c2)cc1OCC | - | - | - | - | - | -
COc1cc(-c2noc(C)c2/C=C/c2ccc(OC(C)=O)cc2)cc(OC)c1OC | . | - | 74.9 | - | - | -
Cc1c(-c2ccccc2)nc2ccccc2c1C(=O)Oc1ccc([N+](=O)[O-])cc1 | - | - | 87.6 | - | - | -
COc1cc(C(=O)Nc2ccc(NC(=O)c3ccco3)nc2)cc(OC)c1OC | - | - | 72 | - | - | -
Cn1nnnc1SCCNC(=O)C1CCC(=O)N(Cc2ccccc2F)C1 (centres undefined) | - | 72 | - | - | - | -
CCCCC(=O)Nc1nc(C)c(-c2csc(Nc3ccccc3OC)n2)s1 | . | - | - | - | - | -
CCOC(=O)c1cn2nc(Oc3cccc(C(F)(F)F)c3)ccc2n1 | - | - | - | - | . | -
COC(=O)c1ccc(N2CCN(C(C)=O)CC2)c(NC(=O)c2cccnc2)c1 | - | - | - | - | - | -
CN(C(=O)CSc1nnc(-c2cccs2)n1C1CC1)C1CCS(=O)(=O)C1 (centres undefined) | - | - | - | - | - | -
COc1cccc(-c2sc3cc(OC)c(OC)cc3c2-c2ccc(OCCN3CCCCC3)cc2)c1 | . | - | - | 34 | - | -
CN(C)C=Nc1ncc2c3ccccc3n(Cc3ccccc3)c2c1C#N | - | - | - | - | - | -
O=C(Nc1ccc(Cl)cc1)c1nc[nH]c1C(=O)NCCN(CCNC(=O)c1[nH]cnc1C(=O)Nc1ccc(Cl)cc1)CCNC(=O)c1[nH]cnc1C(=O)Nc1ccc(Cl)cc1 | . | - | - | ? | - | -
COC(=O)[C@H](C)NC(=O)[C@@H]1CCCN1C(=O)CNP(=O)(OCc1ccccc1)OCc1ccccc1 | - | . | . | . | . | .
c1csc(C2Nc3cccc4cccc(c34)N2)c1 | - | - | - | 36 | - | -
O=C(COC(=O)COc1cccc(F)c1)Nc1nc2ccccc2s1 | - | - | - | - | . | -
CCc1ccc(CNC(=O)c2ccc(NC(=O)C3=CSCCO3)cc2)cc1 | - | - | - | 23.2 | - | -
CC(C)NC(=O)c1cc2c(=O)n3ccccc3nc2s1 | - | - | - | - | - | -
